Laboratory results from ChEMBL document CHEMBL3352199, “Biological evaluation of halogenated thiazolo[3,2-a]pyrimidin-3-one carboxylic acid derivatives targeting the YycG histidine kinase” (Eur J Med Chem, 2014).
In brackets after ≈: the same amount, converted by molar mass. Activity calls are given as the source filed them.

Legend:
[1] = test system: Staphylococcus epidermidis; experiment: Antimicrobial activity against Staphylococcus epidermidis ATCC 35984 after 12 to 16 hrs by broth micro-dilution method; format: functional
In short: (§1)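 Broth micro-dilution in tubes per CLSI. Serial twofold dilutions in Mueller-Hinton broth, top final concentration 200. The inoculum was 6 h cultures adjusted to 0.5 McFarland. Incubated 37 °C 12–16 h. MIC is the lowest concentration with no visible growth by eye. Growth control (no drug) and sterility control (uninoculated broth) were included.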

[2] = test system: Staphylococcus aureus; experiment: Antimicrobial activity against Staphylococcus aureus ATCC 25923 after 12 to 16 hrs by broth micro-dilution method; format: functional; in short: as §1
[3] = test system: Staphylococcus epidermidis; experiment: Antimicrobial activity against Staphylococcus epidermidis ATCC 12228 after 12 to 16 hrs by broth micro-dilution method; format: functional; in short: as §1
[4] = Hemolytic activity in human erythrocytes at 100 uM after 1 hr by spectrophotometry; format: ADME, cell-based; conditions: erythrocyte, 50 µM, in the assay text read “50 uM” for “100 uM”
In short: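 Healthy human erythrocytes exposed to compounds. After incubation, centrifuged at 350 × g for 10 min, and hemolysis read as supernatant absorbance at 570 nm. DMSO (0.1%) served as negative control and Triton X-100 (1%) as positive control.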

[5] = test system: Escherichia coli; experiment: Antimicrobial activity against Escherichia coli ATCC 25922 after 12 to 16 hrs by broth micro-dilution method; format: functional; in short: as §1
[6] = test system: Staphylococcus epidermidis; experiment: Antibiofilm activity against Staphylococcus epidermidis ATCC 35984 at 50 uM after 18 hrs by crystal violet staining method; format: functional, organism-based
In short: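 S. epidermidis ATCC35984 suspension seeded in microtiter wells, 37 °C 6 h to form young biofilm. PBS-washed ×4, then fresh TSB with graded compound dilutions, 37 °C 18 h. Washed, methanol-fixed 15 min, air-dried, crystal violet stained, OD570 read. Cut-off ODc = mean OD570 of negative control + 3×SD (0.28); triplicate.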

[7] = test system: Shigella flexneri; experiment: Antimicrobial activity against Shigella flexneri 301 after 12 to 16 hrs by broth micro-dilution method; format: functional; in short: as §1
[8] = Inhibition of recombinant YycG kinase HK domain autophosphorylation activity (unknown origin) expressed in Escherichia coli BL21 (DE3) preincubated for 30 mins by ATP-Luminescence assay
In short: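 YycG HATPase_c + HisKA domains, expressed in E. coli BL21(DE3), purified on Ni-NTA. Protein at 0.13 mmol/L pre-incubated with serial compound dilutions in 40 mmol/L Tris pH 8.0, 20 mmol/L MgCl₂, 0.1 mg/mL BSA, 25 °C 30 min. ATP 4 mmol/L added, 30 min at 25 °C. Remaining ATP measured by Kinase-Glo luminescence. IC50 fitted from phosphorylation-inhibition rates.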

SMILES	MIC [1] [µM]	MIC [2] [µM]	MIC [3] [µM]	MIC [5] [µM]	MIC [7] [µM]	IC50 [8] [µM]	Activity [4]	Activity [6]
CCOC(=O)C1=C(C)N=c2s/c(=C\c3ccc(OCC(=O)O)cc3)c(=O)n2C1c1ccc(Cl)cc1 (configuration not stated)	200 (≈ 103 µg/mL)	–	200 (≈ 103 µg/mL)	> 200	> 200	–	Non-toxic	inactive
CCOC(=O)C1=C(c2ccccc2)N=c2s/c(=C\c3ccc(OCC(=O)O)cc3)c(=O)n2C1c1ccc(Cl)cc1 (configuration not stated)	3.12 (≈ 1.8 µg/mL)	–	3.12 (≈ 1.8 µg/mL)	> 200	> 200	–	Non-toxic	inactive
CCOC(=O)C1=C(c2ccccc2)N=c2s/c(=C\c3ccc(-c4cccc(C(=O)O)c4)o3)c(=O)n2C1c1ccccc1 (configuration not stated)	200 (≈ 115 µg/mL)	–	200 (≈ 115 µg/mL)	> 200	> 200	–	Non-toxic	inactive
CCOC(=O)C1=C(c2ccccc2)N=c2s/c(=C\c3ccc(-c4cccc(C(=O)O)c4)o3)c(=O)n2C1c1ccc([N+](=O)[O-])cc1 (configuration not stated)	1.56 (≈ 0.97 µg/mL)	25 (≈ 15.5 µg/mL)	3.12 (≈ 1.94 µg/mL)	> 200	> 200	–	Non-toxic	inactive
CCOC(=O)C1=C(c2ccccc2)N=c2s/c(=C\c3ccc(-c4ccc(C(=O)O)cc4)o3)c(=O)n2C1c1ccc(Cl)cc1 (configuration not stated)	6.25 (≈ 3.82 µg/mL)	6.25 (≈ 3.82 µg/mL)	3.12 (≈ 1.91 µg/mL)	> 200	> 200	–	Non-toxic	Active
CCOC(=O)C1=C(c2ccccc2)N=c2s/c(=C\c3ccc(-c4cccc(C(=O)O)c4)o3)c(=O)n2C1c1ccc(F)cc1 (configuration not stated)	6.25 (≈ 3.72 µg/mL)	6.25 (≈ 3.72 µg/mL)	3.12 (≈ 1.86 µg/mL)	> 200	> 200	–	Non-toxic	Active
CCOC(=O)C1=C(C)N=c2s/c(=C\c3ccc(-c4cccc(C(=O)O)c4)o3)c(=O)n2C1c1ccc(OC)cc1 (configuration not stated)	6.25 (≈ 3.4 µg/mL)	–	–	> 200	> 200	–	Non-toxic	inactive
CCOC(=O)C1=C(c2ccccc2)N=c2s/c(=C\c3ccc(-c4cccc(C(=O)O)c4)o3)c(=O)n2C1c1ccc(Cl)cc1 (configuration not stated)	1.56 (≈ 0.953 µg/mL)	6.25 (≈ 3.82 µg/mL)	3.12 (≈ 1.91 µg/mL)	> 200	> 200	12.7	Non-toxic	Active
CCOC(=O)C1=C(c2ccccc2)N=c2s/c(=C\c3ccc(-c4cccc(C(=O)O)c4)o3)c(=O)n2C1c1ccc(OC)cc1 (configuration not stated)	3.12 (≈ 1.9 µg/mL)	–	3.12 (≈ 1.9 µg/mL)	> 200	> 200	–	Non-toxic	Active
COc1ccc(C2C=C(c3ccccc3)N=c3s/c(=C\c4ccc(-c5cccc(C(=O)O)c5)o4)c(=O)n32)cc1 (configuration not stated)	1.56 (≈ 0.834 µg/mL)	6.25 (≈ 3.34 µg/mL)	6.25 (≈ 3.34 µg/mL)	> 200	> 200	49.9	Non-toxic	inactive
CCOC(=O)C1=C(c2ccccc2)N=c2s/c(=C\c3ccc(-c4cccc(C(=O)O)c4)o3)c(=O)n2C1c1ccc(O)cc1 (configuration not stated)	50 (≈ 29.6 µg/mL)	–	50 (≈ 29.6 µg/mL)	> 200	> 200	–	Non-toxic	inactive
CCOC(=O)C1=C(c2ccccc2)N=c2s/c(=C\c3ccc(-c4ccc(C(=O)O)cc4)o3)c(=O)n2C1c1ccc(F)cc1 (configuration not stated)	6.25 (≈ 3.72 µg/mL)	6.25 (≈ 3.72 µg/mL)	6.25 (≈ 3.72 µg/mL)	> 200	> 200	–	Non-toxic	Active

Second part, led by results:

MIC [1] [µM]	MIC [2] [µM]	MIC [3] [µM]	MIC [5] [µM]	MIC [7] [µM]	IC50 [8] [µM]	SMILES	Activity [4]	Activity [6]
17.6 (≈ 8 µg/mL)	17.6 (≈ 8 µg/mL)	17.6 (≈ 8 µg/mL)	–	–	–	Cc1nnc(SCC2=C(C(=O)O)N3C(=O)[C@@H](NC(=O)Cn4cnnn4)[C@H]3SC2)s1 [CEFAZOLIN]	–	–
1.56 (≈ 0.841 µg/mL)	3.12 (≈ 1.68 µg/mL)	6.25 (≈ 3.37 µg/mL)	> 200	> 200	55.6	O=C(O)c1cccc(-c2ccc(/C=c3\sc4n(c3=O)C(c3ccc(Cl)cc3)C=C(c3ccccc3)N=4)o2)c1 (configuration not stated)	Non-toxic	Active
50 (≈ 25.4 µg/mL)	–	50 (≈ 25.4 µg/mL)	> 200	> 200	–	CCOC(=O)C1=C(C)N=c2s/c(=C\c3ccc(OCC(=O)O)cc3)c(=O)n2C1c1ccc(OC)cc1 (configuration not stated)	Non-toxic	inactive
200 (≈ 121 µg/mL)	–	200 (≈ 121 µg/mL)	> 200	> 200	–	CCOC(=O)C1=C(c2ccccc2)N=c2s/c(=C\c3ccc(OCC(=O)O)c(OC)c3)c(=O)n2C1c1ccc(Cl)cc1 (configuration not stated)	–	inactive
50 (≈ 26.9 µg/mL)	–	50 (≈ 26.9 µg/mL)	> 200	> 200	–	CCOC(=O)C1=C(C)N=c2s/c(=C\c3ccc(OCC(=O)O)c(OC)c3)c(=O)n2C1c1ccc(OC)cc1 (configuration not stated)	–	inactive
6.25 (≈ 3.27 µg/mL)	6.25 (≈ 3.27 µg/mL)	3.12 (≈ 1.63 µg/mL)	> 200	> 200	–	O=C(O)c1cccc(-c2ccc(/C=c3\sc4n(c3=O)C(c3ccc(F)cc3)C=C(c3ccccc3)N=4)o2)c1 (configuration not stated)	Non-toxic	Active
6.25 (≈ 3.88 µg/mL)	6.25 (≈ 3.88 µg/mL)	6.25 (≈ 3.88 µg/mL)	> 200	> 200	14	CCOC(=O)C1=C(c2ccccc2)N=c2s/c(=C\c3ccc(-c4cccc(C(=O)O)c4)o3)c(=O)n2C1c1ccc2c(c1)OCO2 (configuration not stated)	Non-toxic	Active
6.25 (≈ 3.79 µg/mL)	–	6.25 (≈ 3.79 µg/mL)	> 200	> 200	–	CCOC(=O)C1=C(c2ccccc2)N=c2s/c(=C\c3ccc(-c4ccc(C(=O)O)cc4)o3)c(=O)n2C1c1ccc(OC)cc1 (configuration not stated)	Non-toxic	inactive
